Compound activity from PubChem.
Shown are actives, neighbours in structure and some others; about 2.5% of the full set was active somewhere.
SR-BI HDL uptake: blocks mouse SR-BI lipid uptake from DiI-HDL | inhibition, % at 12.5 µM | actives 0.96% (n = 320,000) | ldlA[mSR-BI] CHO cells, DiI-HDL uptake fluorescence, 3 h;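 active = mean replicate inhibition of at least 70% and a set share of replicates each scoring 70 or more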
Target sequence (Q61009 whole entry, looked up): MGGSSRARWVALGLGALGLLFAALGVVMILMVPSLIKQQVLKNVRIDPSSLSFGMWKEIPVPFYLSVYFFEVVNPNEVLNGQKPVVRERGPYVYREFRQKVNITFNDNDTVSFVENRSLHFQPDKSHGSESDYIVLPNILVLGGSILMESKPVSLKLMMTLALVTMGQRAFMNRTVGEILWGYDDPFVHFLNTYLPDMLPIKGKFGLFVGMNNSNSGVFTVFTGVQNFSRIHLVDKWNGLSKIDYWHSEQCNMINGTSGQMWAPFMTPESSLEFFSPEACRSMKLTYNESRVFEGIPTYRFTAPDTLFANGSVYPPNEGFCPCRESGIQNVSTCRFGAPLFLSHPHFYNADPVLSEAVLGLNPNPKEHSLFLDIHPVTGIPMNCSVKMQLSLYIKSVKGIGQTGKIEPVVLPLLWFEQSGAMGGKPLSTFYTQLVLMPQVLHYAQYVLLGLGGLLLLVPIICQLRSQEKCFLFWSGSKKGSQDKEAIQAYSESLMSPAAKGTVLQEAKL
SMARCA2 act: SMARCA2 function activation, primary screen; MG213 cells, MMTV-luciferase reporter, dexamethasone, overnight; activation, % at 9.1 µM; actives 1% (n = 370,000); in the data active = activation above about 7.8%
SR-BI DiI-HDL act: activators of SR-BI mediated HDL lipid uptake. CHO ldlA[mSR-BI] cells, DiI-HDL uptake fluorescence, 3 h; 100 = double the neutral-control signal. activation, % at 12.5 µM. actives 0.096% (n = 320,000). AID 504775;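 active = mean replicate activation of at least 60% and every replicate at or above 60%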
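system = CHO ldlA[mSR-BI] cells, LDL receptor-null, SR-BI overexpressing | medium = Ham's F12 with 0.5% BSA, HEPES 25 mM, pH 7.4 | probe or stimulus = DiI-HDL 10 µg/mL | compound dosing = single-point compound dose | incubation = compound exposure 3 h, 37 °C | technique = DiI fluorescence, bottom read | read-out = cell-associated DiI fluorescence as measure of HDL uptake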
Vif inh: inhibitors of HIV Vif. HEK293T cells, Vif self-association by quenched fluorescence, imaging, 24 h. inhibition, % at 7.49 µM. actives 0.35% (n = 340,000). AID 602346; in the data active = inhibition above about 50%, passing the limit was not always enough
H9c2 TAG inh: inhibitors of triacylglycerol accumulation; AID 651582; inhibition, % at 12.5 µM; H9c2 cells, Nile Red lipid (TAG) fluorescence; cells loaded with 200 µM oleic acid; actives 0.66% (n = 230,000);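 active = pattern-corrected inhibition of lipid staining of at least 50% with the nuclear-stain viability signal not falling by more than 50%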
SMARCA2 conf: confirmation of SMARCA2 (BRM) function activators | shares compounds with SMARCA2 act | AID 652260 | MG213 cells, MMTV-luciferase with dexamethasone, luminescence, overnight; MG213 cells expressing E1A, Rb sequestered; DMSO wells 0%, reference activator 100% | actives 30% (n = 3,500) | activation, % at 9.1 µM;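 active = activation above its plate's cutoff, the mean activation of tested wells plus 3 SD, cut at about 7.9% in these data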
GAL4-VP16 Luc: activates GAL4-VP16 luciferase, flagging SMARCA2 activator hits | activation, % at 9.1 µM | HEK293 GAL4-VP16 pG5luc reporter, luciferase luminescence; scaled: DMSO wells 0%, SAHA wells 100% | shares compounds with SMARCA2 act | actives 41% (n = 3,500);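 active = activation above the solvent-only control well mean plus 3 SD, averaged across control plates, cut at about 5.2% in these data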
Numbers stand for hits; . = inactive; ? = inconclusive; / = not tested or not shown.

SMILES	SR-BI HDL uptake	SMARCA2 act	SR-BI DiI-HDL act	Vif inh	H9c2 TAG inh	SMARCA2 conf	GAL4-VP16 Luc
COc1ccc(-c2coc3cc(O)cc(O)c3c2=O)cc1	.	.	.	.	.	/	/
COc1ccc(/C=N/Nc2cc(C)nc3ccccc23)cc1	.	.	.	.	/	/	/
CC(C)n1nnnc1C1(C)CN(S(C)(=O)=O)CC(=O)N1Cc1cccc(C(F)(F)F)c1 (stereo not given)	/	.	/	/	/	/	/
C[C@H](CO)N1C[C@H](C)[C@@H](CN(C)S(C)(=O)=O)OCc2cn(nn2)CCCC1=O	/	.	/	/	/	/	/
COc1ccc(C(=O)CSc2nnc(-c3cccc(Cl)c3)n2Cc2ccco2)cc1	/	.	/	/	/	/	/
CCOC(=O)Nc1ccc(NC(=O)c2ccccc2F)cc1	.	9.0	.	.	/	9.5	8.5
COc1ccc(/C=N/N2CCN(c3ccccc3OC)CC2)cc1OC	.	.	.	.	/	/	/
COc1ccc(C(=O)Nc2nc(-c3ccc([N+](=O)[O-])cc3)c(-c3ccccc3)s2)cc1	.	.	.	.	.	/	/
COc1ccc2c(c1OC)C(=O)N(c1ccc(C)cc1)C2	.	9.4	.	.	.	13.7	8.4
Cn1c(C(=O)O)cc2cc(Oc3ccccc3)ccc21	.	.	.	.	/	/	/
Cc1cccc(OCCn2c(=O)sc3ccccc32)c1	.	9.0	.	.	/	11.1	10.0
COc1ccc(C(=O)NC(=O)Nc2cc(C)ccn2)cc1	.	12	.	/	/	.	.
Cc1ccc(-c2cc(-c3ccc(F)cc3)n[nH]2)c(O)c1	.	.	.	.	.	/	/
COc1ccccc1N1Cc2ccc(OC)c(OC)c2C1=O	.	.	.	.	/	/	/
C/C(=N\NC(=S)Nc1ccccc1)C1Cc2ccccc2C(=O)O1 (stereo not given)	/	8.3	/	.	.	.	.
Cc1c(NC(=O)C(C)OC(=O)c2cccnc2)c(=O)n(-c2ccccc2)n1C (stereo not given)	.	8.3	.	.	/	.	.
CCOC(=O)C1=C(C(=O)OCC)C2N(Cc3ccc(Br)cc3)c3ccccc3[C@@]23C[C@@H](C(=O)OC)N(S(=O)(=O)c2ccc(OC)cc2)C3=N1 (stereo not given in full)	/	.	/	/	/	/	/
COc1ccc(/C=N\NC(=O)c2ccc(=O)[nH]n2)cc1O	.	12	.	.	/	.	.
c1ccc(Nc2nnc(-c3cccc4ccccc34)o2)cc1	/	.	/	.	.	/	/
O=C(COc1cccc2cccnc12)Nc1nccs1	.	9.2	.	?	.	9.0	12
O=C(CN1CCOCC1)Nc1ccc(OCc2ccccc2)cc1	.	.	.	.	.	/	/
CCCCCc1ccc(-c2n[nH]c(=O)c3ccccc23)cc1	/	.	/	/	/	/	/
CNc1ncnc(Sc2nc(N)nc3nc[nH]c23)c1[N+](=O)[O-]	.	.	.	.	.	/	/
Cc1sc(NC(=O)c2ccc(Br)s2)c(C(N)=O)c1C	.	9.1	.	/	/	.	9.6
O=C(CCCc1ccccn1)c1ccc(-c2ccccc2)cc1	.	8.6	.	.	.	.	6.4
SMILES	SR-BI HDL uptake	SMARCA2 act	SR-BI DiI-HDL act	Vif inh	H9c2 TAG inh	SMARCA2 conf	GAL4-VP16 Luc
COc1ccc2c3c(cccc13)C(=O)N(O)C2=O	.	9.0	.	.	/	44	.
CC(C)c1ccc(NC(=O)COC(=O)C2CC3C=CC2C3)cc1 (stereo not given)	.	8.2	.	.	.	.	.
COP(=O)(O)C[C@@H]1CCc2cc(C)cc([C@H](CC(C)C)NC(=O)OCc3ccccc3)c2O1	/	.	/	/	/	/	/
COc1ccc(OCC(=O)OC(C)CN2CCOCC2)cc1 (stereo not given)	.	8.8	.	.	.	.	.
CC(C)(O)[C@H]1Cc2cc3ccc(=O)oc3cc2O1	.	9.1	.	.	/	11.4	6.2
N/C(=N\OC(=O)c1ccco1)c1ccccn1	.	11.8	.	.	/	7.9	9.2
O/N=C/c1ccc2cccc(O)c2n1	/	.	/	.	.	/	/
O=C(CCc1ccccc1-c1ccccc1CCNC(=O)c1cccc(F)c1)NCc1ccccc1	/	.	/	/	/	/	/
CCc1ccc(OC(=O)Nc2ccccc2)cc1	.	10.5	.	.	.	9.2	11.8
COc1ccc2cc3cc(C(=O)NC(C)C)oc3nc2c1	.	9.1	.	.	.	.	.
O=C(Nc1ccc(NC(=O)C2CC2)nc1)c1ccccc1F	/	8.6	/	.	/	.	5.3
COCc1[nH]nc2c1C(c1ccc(C)cc1)N(c1ccc(OC)cc1)C2=O (stereo not given)	/	.	/	/	/	/	/
Nc1ccccc1C#Cc1ccc2[nH]ccc2c1	.	10	.	.	.	12	11
CCC(=O)Nc1ccc(N2CCC(C)CC2)cc1	.	9.6	.	.	.	.	.
COc1c2c(c3c(c1OC)c(=O)c1ccccc1n3C)OCO2	.	.	.	.	.	/	/
CCOC(=O)CC1(Cc2ccccc2)Oc2ccccc2O1	/	.	/	/	/	/	/
CC1(C)C(=O)Nc2ccccc2N1C(=O)Cn1ncc(Cl)c(Cl)c1=O	/	18.6	/	.	.	22.6	.
C/C(CC(=O)Nc1ccc(Cl)c(C(F)(F)F)c1)=N\NC(=O)c1cccc(O)c1	.	10.4	.	.	/	.	.
N#C/C(=C\c1c[nH]c2ccccc12)C(=O)NC1CC1	.	10.5	.	.	.	11.3	10.9
COc1ccc(C(=O)C[n+]2cccc3cc(C)ccc32)cc1	.	.	.	.	.	/	/
COc1cc(/C=N/NS(=O)(=O)c2ccc(C)cc2)ccc1OCc1cccc(C(=O)O)c1	.	9.5	.	.	.	.	19
CN1C(=O)[C@@](O)(CC(=O)c2ccccc2)c2cc(Br)ccc21	/	.	/	/	/	/	/
COc1cc(/C=N/NS(=O)(=O)c2ccc3ccccc3c2)ccc1OCc1ccc(C(=O)O)cc1	/	.	/	.	.	/	/
O=C(O)c1ccc(/C=C/c2ccc3cccc(O)c3n2)cc1	.	8.0	.	.	.	16	6.2
N/C(CS(=O)(=O)c1ccccn1)=N\OC(=O)c1ccccc1Cl	.	11	.	.	.	.	8.0
SMILES	SR-BI HDL uptake	SMARCA2 act	SR-BI DiI-HDL act	Vif inh	H9c2 TAG inh	SMARCA2 conf	GAL4-VP16 Luc
COc1ccc([C@H]2CC(=O)C[C@@H](CCn3cc(-c4ccccc4)nn3)O2)cc1	/	.	/	/	/	/	/
CC(C)(C)S(=O)(=O)N1C[C@@H]2CC(=O)C=C2[C@H]1CCO	/	.	/	/	/	/	/
Cc1ccc(NC(=O)c2cc3nc(C)cc(C)n3n2)cc1	.	9.4	.	.	/	10	7.9
CCOc1cccc(/C=C/c2ccc3cccc(O)c3n2)c1OC	.	14	.	.	/	.	28
COc1ccc(Nc2cc(Nc3ccccc3)ncn2)cc1	.	14	.	.	/	.	11
Cn1ccc(C(=O)N/N=C/c2ccccc2[N+](=O)[O-])n1	.	8.2	.	.	.	.	.
